# Data as given in ChEMBL document CHEMBL1138567, “Regioselective synthesis and antimicrobial screening of novel ketocarbazolodispiropyrrolidine derivatives” (2009).
# Legend:
# Format in all cases: functional
# Details in all cases: read-out: IZ
# Staphylococcus aureus [1] = assay: Antimicrobial activity against Staphylococcus aureus at 75 ug/ml after 24 hrs by agar diffusion method
# How it was run: (§1)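 Agar well diffusion: petri plates (9 cm) with about 9 ml nutrient agar, seeded with the test organism. Wells cut with a cork borer and loaded with test compound at 25, 50, 75 or 100 per ml; tetracycline as control. Incubated 37 °C for 24 h; average inhibition-zone diameter around wells measured (mm).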
# Staphylococcus aureus [2] = assay: Antimicrobial activity against Staphylococcus aureus at 50 ug/ml after 24 hrs by agar diffusion method; how it was run: as §1
# Staphylococcus aureus [3] = assay: Antimicrobial activity against Staphylococcus aureus at 100 ug/ml after 24 hrs by agar diffusion method; how it was run: as §1
# Proteus mirabilis [4] = assay: Antimicrobial activity against Proteus mirabilis at 75 ug/ml after 24 hrs by agar diffusion method; how it was run: as §1
# Proteus vulgaris [5] = assay: Antimicrobial activity against Proteus vulgaris at 50 ug/ml after 24 hrs by agar diffusion method; how it was run: as §1
# Proteus mirabilis [6] = assay: Antimicrobial activity against Proteus mirabilis at 100 ug/ml after 24 hrs by agar diffusion method; how it was run: as §1
# Proteus mirabilis [7] = assay: Antimicrobial activity against Proteus mirabilis at 25 ug/ml after 24 hrs by agar diffusion method; how it was run: as §1
# Proteus mirabilis [8] = assay: Antimicrobial activity against Proteus mirabilis at 50 ug/ml after 24 hrs by agar diffusion method; how it was run: as §1
# [9] = system: Salmonella enterica subsp. enterica serovar Typhi str. CT18; assay: Antimicrobial activity against Salmonella typhi at 100 ug/ml after 24 hrs by agar diffusion method
# How it was run: (§2)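 Agar well diffusion: about 9 ml nutrient agar in 9 cm Petri plates, seeded with the test organism. Wells cut with a cork borer and loaded with test compound at 25–100 per ml; tetracycline as control. Plates incubated 24 h at 37 °C. Read-out is the average diameter of the inhibition zone around each well, in mm.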
# Proteus vulgaris [10] = assay: Antimicrobial activity against Proteus vulgaris at 75 ug/ml after 24 hrs by agar diffusion method; how it was run: as §1
# Staphylococcus aureus [11] = assay: Antimicrobial activity against Staphylococcus aureus at 25 ug/ml after 24 hrs by agar diffusion method; how it was run: as §1
# Proteus vulgaris [12] = assay: Antimicrobial activity against Proteus vulgaris at 25 ug/ml after 24 hrs by agar diffusion method; how it was run: as §1
# [13] = system: Salmonella enterica subsp. enterica serovar Typhi str. CT18; assay: Antimicrobial activity against Salmonella typhi at 25 ug/ml after 24 hrs by agar diffusion method; how it was run: as §2
# [14] = system: Salmonella enterica subsp. enterica serovar Typhi str. CT18; assay: Antimicrobial activity against Salmonella typhi at 50 ug/ml after 24 hrs by agar diffusion method; how it was run: as §2
# Proteus vulgaris [15] = assay: Antimicrobial activity against Proteus vulgaris at 100 ug/ml after 24 hrs by agar diffusion method; how it was run: as §1
# [16] = system: Salmonella enterica subsp. enterica serovar Typhi str. CT18; assay: Antimicrobial activity against Salmonella typhi at 75 ug/ml after 24 hrs by agar diffusion method; how it was run: as §2
Compound,zone of inhibition at 75 µg/mL (Staphylococcus aureus [1]),zone of inhibition at 50 µg/mL (Staphylococcus aureus [2]),zone of inhibition at 100 µg/mL (Staphylococcus aureus [3]),zone of inhibition at 75 µg/mL (Proteus mirabilis [4]),zone of inhibition at 50 µg/mL (Proteus vulgaris [5]),zone of inhibition at 100 µg/mL (Proteus mirabilis [6]),zone of inhibition at 25 µg/mL (Proteus mirabilis [7]),zone of inhibition at 50 µg/mL (Proteus mirabilis [8]),zone of inhibition at 100 µg/mL [9],zone of inhibition at 75 µg/mL (Proteus vulgaris [10]),zone of inhibition at 25 µg/mL (Staphylococcus aureus [11]),zone of inhibition at 25 µg/mL (Proteus vulgaris [12]),zone of inhibition at 25 µg/mL [13],zone of inhibition at 50 µg/mL [14],zone of inhibition at 100 µg/mL (Proteus vulgaris [15]),zone of inhibition at 75 µg/mL [16]
CN(C)[C@@H]1C(O)=C(C(N)=O)C(=O)[C@@]2(O)C(O)=C3C(=O)c4c(O)cccc4[C@@](C)(O)[C@H]3C[C@@H]12 [TETRACYCLINE],28 mm,24 mm,> 40 mm,28 mm,24 mm,> 40 mm,18 mm,24 mm,> 40 mm,28 mm,22 mm,18 mm,18 mm,22 mm,> 40 mm,28 mm
COc1ccc([C@@H]2CN(C)[C@@]3(C(=O)c4cccc5cccc3c45)[C@]23CCc2c([nH]c4ccccc24)C3=O)cc1,21 mm,16 mm,30 mm,20 mm,12 mm,22 mm,14 mm,16 mm,26 mm,13 mm,9 mm,9 mm,13 mm,15 mm,17 mm,18 mm
CN1C[C@@H](c2ccccc2)[C@@]2(CCc3c([nH]c4ccccc34)C2=O)[C@]12C(=O)Nc1ccccc12,16 mm,13 mm,18 mm,14 mm,16 mm,16 mm,9 mm,12 mm,18 mm,20 mm,11 mm,12 mm,9 mm,11 mm,26 mm,13 mm
CN1C[C@@H](c2ccc([N+](=O)[O-])cc2)[C@@]2(CCc3c([nH]c4ccccc34)C2=O)[C@]12C(=O)Nc1ccccc12,14 mm,11 mm,20 mm,16 mm,13 mm,20 mm,12 mm,13 mm,22 mm,18 mm,–,9 mm,9 mm,16 mm,22 mm,18 mm
CN1C[C@@H](c2ccc(Br)cc2)[C@@]2(CCc3c([nH]c4ccccc34)C2=O)[C@]12C(=O)Nc1ccccc12,18 mm,15 mm,22 mm,16 mm,14 mm,18 mm,11 mm,14 mm,16 mm,18 mm,11 mm,11 mm,–,9 mm,21 mm,13 mm
CN1C[C@@H](c2ccc(Br)cc2)[C@@]2(CCc3c([nH]c4ccccc34)C2=O)C12C(=O)c1ccccc1C2=O,19 mm,12 mm,21 mm,14 mm,13 mm,16 mm,9 mm,11 mm,19 mm,16 mm,–,9 mm,–,9 mm,18 mm,18 mm
CN1C[C@@H](c2ccc(Cl)cc2)[C@@]2(CCc3c([nH]c4ccccc34)C2=O)[C@]12C(=O)Nc1ccccc12,18 mm,14 mm,21 mm,18 mm,18 mm,22 mm,13 mm,15 mm,18 mm,24 mm,9 mm,9 mm,11 mm,15 mm,26 mm,17 mm
CN1C[C@@H](c2ccccc2)[C@@]2(CCc3c([nH]c4ccccc34)C2=O)[C@]12C(=O)c1cccc3cccc2c13,21 mm,19 mm,26 mm,22 mm,14 mm,32 mm,11 mm,13 mm,28 mm,18 mm,14 mm,–,11 mm,14 mm,21 mm,20 mm
Cc1ccc([C@@H]2CN(C)[C@@]3(C(=O)c4cccc5cccc3c45)[C@]23CCc2c([nH]c4ccccc24)C3=O)cc1,23 mm,18 mm,27 mm,18 mm,14 mm,21 mm,11 mm,14 mm,29 mm,16 mm,14 mm,11 mm,12 mm,15 mm,20 mm,21 mm
CN1C[C@@H](c2ccc(Cl)cc2)[C@@]2(CCc3c([nH]c4ccccc34)C2=O)C12C(=O)c1ccccc1C2=O,16 mm,11 mm,19 mm,14 mm,14 mm,23 mm,–,9 mm,19 mm,18 mm,9 mm,–,9 mm,13 mm,24 mm,16 mm
COc1ccc([C@@H]2CN(C)C3(C(=O)c4ccccc4C3=O)[C@]23CCc2c([nH]c4ccccc24)C3=O)cc1,15 mm,13 mm,20 mm,17 mm,15 mm,20 mm,13 mm,15 mm,21 mm,16 mm,9 mm,13 mm,–,11 mm,21 mm,16 mm
Cc1ccc([C@@H]2CN(C)C3(C(=O)c4ccccc4C3=O)[C@]23CCc2c([nH]c4ccccc24)C3=O)cc1,18 mm,14 mm,21 mm,14 mm,–,18 mm,9 mm,11 mm,16 mm,9 mm,9 mm,–,–,9 mm,12 mm,14 mm
CN1C[C@@H](c2ccccc2)[C@@]2(CCc3c([nH]c4ccccc34)C2=O)C12C(=O)c1ccccc1C2=O,16 mm,14 mm,20 mm,13 mm,15 mm,15 mm,–,9 mm,18 mm,18 mm,–,11 mm,9 mm,13 mm,21 mm,14 mm
